Compound activity deposited in PubChem BioAssay by several laboratories.
PPC-1+TRAIL kill = kills PPC-1 cancer cells in the presence of TRAIL. 0.41% of 220,000 active. cell killing (% activity), % at 4 µM or 5 µM. AID 1443. PPC-1 cells + TRAIL, ATPLite viability luminescence;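 active = cell killing above 50% in the first pass at 4 µM, then a duplicate retest at 5 µM averaging 50% or more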
HSP90 inh = HSP90 refolding inhibition in rabbit reticulocyte lysate; luciferase refolding luminescence, 3 h; 0.91% of 290,000 active; AID 1789; inhibition, % at 5.6 µM;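 active = inhibition above the screen-wide mean plus 3 SD, computed separately per campaign, cut at about 16% in these data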;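 also: inhibitors lower the luminescence because luciferase stays unfolded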
C8 TRAIL sens = caspase-8 TRAIL sensitization. NB7+C8 cells + TRAIL, ATPlite viability luminescence. inhibition (viability loss, TRAIL sensitization), % at 10 µM. 1% of 360,000 active. AID 624354;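 active = compounds causing at least 50% loss of cell viability in the single-dose screen, relative to plate controls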
FLuc act counter = affects firefly luciferase, flagging false hits in luciferase stimulation screens; P08659; ATPlite luciferase biochemical, luminescence, 10 min; 0 = ATP-free wells, 1 = DMSO control; activation factor at 10 µM; 200,000 tested, under 10 active;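 active = luciferase activation factor, scaled between plate controls, of at least 2 with compound at 10 µM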
Target sequence (P08659 whole entry, looked up): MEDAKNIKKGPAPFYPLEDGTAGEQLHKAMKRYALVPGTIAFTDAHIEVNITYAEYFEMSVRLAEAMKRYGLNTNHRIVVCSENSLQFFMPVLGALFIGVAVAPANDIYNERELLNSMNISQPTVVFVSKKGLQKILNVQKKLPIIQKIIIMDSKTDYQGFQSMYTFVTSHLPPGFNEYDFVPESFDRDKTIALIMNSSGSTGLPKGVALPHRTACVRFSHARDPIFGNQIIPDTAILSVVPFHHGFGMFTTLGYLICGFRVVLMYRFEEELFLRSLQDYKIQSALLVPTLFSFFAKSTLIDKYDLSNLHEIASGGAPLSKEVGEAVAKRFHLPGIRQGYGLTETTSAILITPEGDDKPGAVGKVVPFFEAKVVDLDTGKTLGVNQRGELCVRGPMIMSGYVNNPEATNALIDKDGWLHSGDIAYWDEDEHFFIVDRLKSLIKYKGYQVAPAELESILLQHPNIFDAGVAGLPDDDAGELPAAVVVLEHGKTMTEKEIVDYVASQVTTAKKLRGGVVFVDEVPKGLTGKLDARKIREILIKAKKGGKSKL
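Material: Luciferase/luciferin reagent mix | Doses: Test compounds dosed from 2 mM stocks in 100% DMSO | Timing: 10 min incubation after luciferase reagent addition, room temperature | Measured by: Luminescence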
FLuc inhib CS = counter-screen for luciferase assay inhibitors: firefly luciferase inhibition | ATPLite firefly luciferase biochemical luminescence, 10 min | inhibition, % at 10 µM | 1.5% of 200,000 active | AID 1006;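 active = inhibition above about 50% when tested at 10 µM, limit read from the data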
PPC-1 tox = kills PPC-1 cells; AID 1447; 50% of 1,200 active; cytotoxicity, % at 5 µM; shares compounds with PPC-1+TRAIL kill; PPC-1 viability, ATPlite luminescence, overnight;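 active = reconfirmed compounds whose average cytotoxicity reaches 50% or more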
Each line names hits and unclear results; the compound was inactive in the other large screens (follow-up assays come after a bar, where shown). Rows were chosen to be rich in hits. Some 2% of all compounds tested hit in one or more screens of this group.

CCOc1ccc(-c2ccc(SCC(=O)NC3CCCCC3)nn2)cc1	none (no result: PPC-1+TRAIL kill, FLuc act counter, FLuc inhib CS)
c1ccc(-c2cc3c(nn2)CCc2nonc2-3)cc1	none
CC(=O)Nc1ccc(NC2=C(Cl)C(=O)c3ccccc3C2=O)cc1	none (no result: C8 TRAIL sens)
Clc1cccc(-c2cc3nc4c(c(N5CCOCC5)n3n2)CCCC4)c1	none | PPC-1 tox inactive
COc1ccc(C=C2SC(=O)NC2=O)cc1OC	none (no result: PPC-1+TRAIL kill, HSP90 inh, FLuc act counter, FLuc inhib CS)
COc1ccc2nc(N=NC3=C(O)CC(C)(C)CC3=O)sc2c1	none
CCn1c2ccccc2c2cc(NC(=O)N3CCOCC3)ccc21	none | PPC-1 tox inactive
CC(=O)Nc1cnc(NC(=O)c2cccc(F)c2)cc1C	none
O=C(Nc1cc(C(F)(F)F)cc(C(F)(F)F)c1)[C@H]1O[C@@H](n2ccc(=O)[nH]c2=O)[C@H](O)[C@@H]1O	none (no result: PPC-1+TRAIL kill, HSP90 inh, FLuc act counter, FLuc inhib CS)
Nc1nc(CSCc2ccccc2)nc(N2CCOCC2)n1	none | PPC-1 tox inactive
Cc1cc(-n2[nH]c(C)c(C)c2=O)nc(-c2ccccc2O)n1	none | PPC-1 tox inactive
CCOC(=O)C1=C(C)N(CCCC(=O)O)C(=O)NC1c1ccc([N+](=O)[O-])cc1 (centres undefined)	none | PPC-1 tox inactive
CCCc1ccc(-c2cc(C(=O)N/N=C/c3ccc([N+](=O)[O-])o3)c3ccccc3n2)cc1	PPC-1+TRAIL kill 77, C8 TRAIL sens 86, FLuc inhib CS 94 | PPC-1 tox 76
Nc1nc(Nc2ccc(Cl)cc2)nc2ccccc12	PPC-1+TRAIL kill 79, HSP90 inh 16, C8 TRAIL sens 76, FLuc inhib CS 93 | PPC-1 tox 80
C[N+](C)(C)CCC(=O)N1C/C(=C/c2ccccc2)C(=O)/C(=C\c2ccccc2)C1	none (no result: PPC-1+TRAIL kill, HSP90 inh, FLuc act counter, FLuc inhib CS)
Cn1c(C(=O)Nc2ccc3c(c2)OCCO3)cc2sccc21	C8 TRAIL sens 56, FLuc inhib CS 81 | PPC-1 tox inactive
Cc1cc(NC(=O)COC(=O)C2CC(=O)N(c3cccc(Cl)c3)C2)no1 (centres undefined)	none (no result: PPC-1+TRAIL kill, FLuc act counter, FLuc inhib CS)
COc1ccccc1C(=O)Nc1ccc2c(c1)nc1n2CCSC1	FLuc inhib CS 78 | PPC-1 tox inactive
O=C(Cc1c(F)cccc1Cl)OCN1C(=O)c2ccccc2C1=O	none (no result: PPC-1+TRAIL kill, FLuc act counter, FLuc inhib CS)
Cc1ccccc1Nc1nc(N)c2ccccc2n1	PPC-1+TRAIL kill 58, HSP90 inh 18, C8 TRAIL sens 63, FLuc inhib CS 87 | PPC-1 tox 54
CC(=O)N1CCN(c2ccccc2NC(=O)COc2ccc(Cl)cc2Cl)CC1	none | PPC-1 tox inactive
COc1ccc(/C=C/c2nc3ccccc3n2Cc2ccc(OC)c(OC)c2)cc1	PPC-1+TRAIL kill 56, FLuc inhib CS 83 | PPC-1 tox 55
CCc1ccc(NC(=S)Nc2cccc3cnccc23)cc1	none | PPC-1 tox inactive
CCOc1cccc2sc(Cl)nc12	none | PPC-1 tox inactive
O=C(Nc1ccc2c(c1)OCO2)Nc1ccc2c(c1)OCO2	none | PPC-1 tox inactive
CCc1ccc(Nc2nnc(SCC(=O)NCCN3C(=O)CSC3=O)s2)cc1	C8 TRAIL sens 58, FLuc inhib CS 84 | PPC-1 tox inactive
CN(C)c1ccc(NC2=C(Cl)C(=O)c3ccccc3C2=O)cc1	C8 TRAIL sens 70 | PPC-1 tox inactive
Cc1cc(C)c(S(=O)(=O)N/N=C/c2ccc([N+](=O)[O-])o2)c(C)c1	none (no result: PPC-1+TRAIL kill, FLuc act counter, FLuc inhib CS)
COc1ccc(-c2cc3c(nn2)-c2ccccc2C3=O)cc1	PPC-1+TRAIL kill 89, C8 TRAIL sens 87, FLuc inhib CS 94 | PPC-1 tox 89
COc1cccc(C(=O)NCCCNC(=O)c2ccccn2)c1	none (no result: PPC-1+TRAIL kill, FLuc act counter, FLuc inhib CS)
CCc1ccc(-c2ccc(SCC(=O)Nc3nnc(C)s3)nn2)cc1	PPC-1+TRAIL kill 74, C8 TRAIL sens 75, FLuc inhib CS 85 | PPC-1 tox 71
O=C(NC(=S)N(CCO)Cc1ccccc1)c1ccc(S(=O)(=O)N2CCCC2)cc1	none
Cc1cc(C)c(C(O)c2ncc(-c3ccccc3Cl)[nH]2)c(C)c1 (centres undefined)	none (no result: PPC-1+TRAIL kill, HSP90 inh, FLuc act counter, FLuc inhib CS)
O=C(NCC1CCCO1)c1ccc2c(c1)C(=O)N(C1CCCCC1)C2=O (centres undefined)	none | PPC-1 tox inactive
Cc1ccccc1NC(=O)Cc1nc(COC(=O)c2nccnc2N)cs1	none (no result: PPC-1+TRAIL kill, HSP90 inh, FLuc act counter, FLuc inhib CS)
COc1cccc(C(=O)Cn2c(=N)n(C)c3ccccc32)c1	PPC-1+TRAIL kill 54, C8 TRAIL sens 59 | PPC-1 tox inactive
Fc1cccc(-c2cc3nc4c(c(N5CCOCC5)n3n2)CCCC4)c1	none
Oc1c(N=Nc2ccccn2)ccc2ccccc12	PPC-1+TRAIL kill 82, C8 TRAIL sens 74, FLuc inhib CS 91 | PPC-1 tox 80
Cc1ccccc1N=CC1=C(O)c2ccccc2C1=O	PPC-1+TRAIL kill 84, C8 TRAIL sens 90, FLuc inhib CS 96 | PPC-1 tox 82
C#CC(=O)N(c1ccc(OC)c(OC)c1)C(C(=O)NC1CCCC1)c1cccs1 (centres undefined)	PPC-1+TRAIL kill 98, C8 TRAIL sens 90 | PPC-1 tox 98
O=C(NCc1cccnc1)C1Cc2c(-c3ccc(Cl)cc3)ccnc2O1 (centres undefined)	none (no result: PPC-1+TRAIL kill, HSP90 inh, FLuc act counter, FLuc inhib CS)
CCCCCc1cc(=O)oc2c(C(CCN3CCCC(C)C3)c3cc(OC)c(OC)c(OC)c3)c(OC)cc(OC)c12 (centres undefined)	none (no result: HSP90 inh, FLuc act counter, FLuc inhib CS)
Cc1cccc(/C=N/Nc2nncc3ccccc23)c1	PPC-1+TRAIL kill 77, C8 TRAIL sens 79, FLuc inhib CS 94 | PPC-1 tox 77
COc1cc(Br)c(S(=O)(=O)Nc2c(C)n(C)n(-c3ccccc3)c2=O)cc1OC	none | PPC-1 tox inactive
Cc1ccc(NC(=O)c2csc(-c3ccccc3)c2C)cc1	PPC-1+TRAIL kill 80, HSP90 inh 34, C8 TRAIL sens 81, FLuc inhib CS 85 | PPC-1 tox 82
COc1ccc(N=CC2=C(O)c3ccccc3C2=O)c(OC)c1	PPC-1+TRAIL kill 82, HSP90 inh 33, C8 TRAIL sens 92, FLuc inhib CS 95 | PPC-1 tox 85
C=CCn1cnc2c(nnn2-c2ccc(C)c(C)c2)c1=O	none
CCOc1cc(C(=O)OCC(=O)c2c[nH]c3ccccc23)ccc1OCC(=O)N1CCOCC1	none | PPC-1 tox inactive
O=C(/C=C/c1ccc([N+](=O)[O-])cc1)Nc1cccc(C(=O)Nc2ccccc2C(=O)O)c1	none (no result: PPC-1+TRAIL kill, FLuc act counter, FLuc inhib CS)
Cc1cccc(C(=O)N(C(=O)c2cccc(C)c2)N(C)C)c1	none (no result: PPC-1+TRAIL kill, HSP90 inh, FLuc act counter, FLuc inhib CS)
Cc1cc(C)c(C#N)c(SCC(=O)Nc2ccccc2C(N)=O)n1	PPC-1+TRAIL kill 73 | PPC-1 tox 74
CCOc1cccc2sc(NN)nc12	none
O=C(Nc1ccc(Cl)c(Cl)c1)c1ccc2c(c1)OCO2	none (no result: PPC-1+TRAIL kill, FLuc act counter, FLuc inhib CS)
COc1ccc(NC(=S)NC(NC(=O)/C=C/c2ccccc2)C(Cl)(Cl)Cl)cc1 (centres undefined)	none
CN(C)c1cccc(C(=O)OCC(=O)N(Cc2ccccc2)C2CCS(=O)(=O)C2)c1 (centres undefined)	none
O=C(Nc1ccc2nsnc2c1)c1ccc2c(c1)OCO2	FLuc inhib CS 70 | PPC-1 tox 52
O=C(/C=C/c1ccccc1)CCN1CCOCC1	none (no result: PPC-1+TRAIL kill, HSP90 inh, FLuc act counter, FLuc inhib CS)
